TRPC6 inhibitor: mouse TRPC6 channel inhibition | Q61143 | HEK293-TRPC6, membrane potential dye, ACh-evoked depolarization; stronger effect = lower value | B-score at 10 µM | hit rate 1.1% among 310,000 | AID 2553;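 active = B-score under library mean minus 3 SD, initial fluorescence not abnormally high, positive integrated signal ratio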;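 also: B-score derived from integrated fluorescence ratio over the kinetic read; more negative B-score means stronger inhibition of depolarization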
Target sequence (Q61143 whole entry, looked up): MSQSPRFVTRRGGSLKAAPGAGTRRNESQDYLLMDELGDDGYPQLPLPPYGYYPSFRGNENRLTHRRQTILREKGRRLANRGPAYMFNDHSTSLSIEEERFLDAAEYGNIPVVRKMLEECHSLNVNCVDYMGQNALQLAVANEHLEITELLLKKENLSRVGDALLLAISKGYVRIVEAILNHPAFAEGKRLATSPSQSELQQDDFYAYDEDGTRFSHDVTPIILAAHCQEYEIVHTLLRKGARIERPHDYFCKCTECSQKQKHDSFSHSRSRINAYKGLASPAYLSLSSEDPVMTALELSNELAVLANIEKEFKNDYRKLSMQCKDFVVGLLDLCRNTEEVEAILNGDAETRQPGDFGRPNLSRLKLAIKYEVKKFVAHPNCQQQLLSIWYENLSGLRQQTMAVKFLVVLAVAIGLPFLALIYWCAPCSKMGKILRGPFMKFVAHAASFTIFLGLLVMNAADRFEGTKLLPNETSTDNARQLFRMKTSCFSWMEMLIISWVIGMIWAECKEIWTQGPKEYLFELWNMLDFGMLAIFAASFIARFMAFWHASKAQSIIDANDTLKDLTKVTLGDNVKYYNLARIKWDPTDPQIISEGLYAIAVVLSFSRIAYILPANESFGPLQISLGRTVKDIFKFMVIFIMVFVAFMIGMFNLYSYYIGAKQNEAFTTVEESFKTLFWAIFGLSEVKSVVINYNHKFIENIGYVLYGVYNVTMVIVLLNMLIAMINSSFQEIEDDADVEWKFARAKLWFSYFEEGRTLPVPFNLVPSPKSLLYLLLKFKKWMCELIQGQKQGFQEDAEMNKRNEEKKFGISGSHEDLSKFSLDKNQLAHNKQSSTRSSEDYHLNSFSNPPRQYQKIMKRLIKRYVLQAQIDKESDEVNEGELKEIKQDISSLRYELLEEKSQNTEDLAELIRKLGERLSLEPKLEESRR
TRPC6 act: activators of mouse TRPC6 channel; Q61143; HEK293-TRPC6 membrane potential dye fluorescence; stronger effect = higher value; B-score at 10 µM; hit rate 0.13% among 310,000; AID 2550;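 active = B-score of the integrated fluorescence ratio above library mean plus 3 SD, and starting fluorescence ratio within library mean plus 5 SD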;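 also: higher score means more depolarization so channel activation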
TRPC4 block: blocks the mouse TRPC4 cation channel. B-score at 10 µM. hit rate 0.39% among 300,000. HEK293 TRPC4beta/mu-opioid, DAMGO-evoked Fluo4 calcium flux; stronger effect = lower value;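 active = B-score over 3 SD under the library average, no early fluorescence shift, positive overall ratio signal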
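Assay system: TRPC4beta/mu-opioid receptor HEK293 cell line; compound dosing: single concentration per test compound; detection: Fluo4 Ca2+ flux fluorescence; evaluation: per-well B score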
TRPC4 PAM: allosterically enhances the mouse TRPC4 cation channel; Q9QUQ5; HEK293 TRPC4beta/mu-opioid, DAMGO EC20, Fluo-4 Ca2+ flux; stronger effect = higher value; B-score at 10 µM; hit rate 0.42% among 310,000;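 active = B-score of calcium response area above 5 SD of library B-scores, with initial fluorescence ratio within 5 SD of library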;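 also: B-score of integrated fluorescence ratio over time as area under calcium response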
TRPC4 act: TRPC4 (mouse) channel activation; Q9QUQ5; HEK293 TRPC4beta/mu-opioid, Fluo4 calcium fluorescence; stronger effect = higher value; B-score at 10 µM; hit rate 0.49% among 310,000;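 active = B-score above 5 SD of library B-scores, and initial fluorescence ratio not above library mean plus 5 SD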;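 also: positive B-score marks a calcium rise read as TRPC4 activation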
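Material: HEK293 stable line with TRPC4beta plus mu-opioid receptor; technique: Fluo4 calcium-sensitive dye fluorescence, kinetic, 1 Hz baseline; timing: Fluo4 dye loading 45 min at room temperature, 110 s recording; controls: assay buffer as low control, maximal DAMGO as high control; read-out: integrated baseline-normalised fluorescence ratio, converted to per-well B score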
Starred values were filed as active, the others as inactive; i = inactive; . = not tested or not shown. The list is not random: actives were taken first. Their share in the collection is about 2.3%.

SMILES	TRPC6 inhibitor	TRPC6 act	TRPC4 block	TRPC4 PAM	TRPC4 act
COc1ccccc1N(C(=O)c1snc(C(N)=O)c1N)C(C(=O)NCc1ccccc1)c1ccc(O)cc1 (stereo not given)	i	i	-8*	i	i
Cc1cc(C(=O)CN2C(=O)C(=O)N(CC(C)C)C2=O)c(C)n1-c1ccccc1F	i	i	i	15*	i
O=C(NCc1ccccc1)C(c1c(F)cccc1Cl)N(C(=O)c1csnn1)C1CC1 (stereo not given)	i	i	i	i	i
CN(CCc1ccccn1)C(=S)Nc1cccc(S(=O)(=O)N(C)C)c1	i	i	i	i	101*
O=C(C1CCC(=O)N1Cc1ccccc1Cl)N1CCN(c2cccc(Cl)c2)CC1 (stereo not given)	i	i	i	i	i
CCOc1ccc(CNCCc2ccc(S(N)(=O)=O)cc2)cc1	i	i	i	i	i
CN1CCC23c4ccccc4NC1C21CCN(C)C3Nc2ccccc21	i	i	i	i	i
Oc1ccc(Cl)cc1Nc1nc(NCC2CCCO2)c2ccccc2n1 (stereo not given)	i	i	i	i	i
COc1ccc2c(Cl)c(-c3nnc4n3CCCCC4)sc2c1	i	i	i	i	167*
c1ccc(Nc2ncnc3sc4c(c23)CCC4)cc1	i	i	i	i	216*
N#CC1=C(N)C(C#N)(C#N)C(c2cccnc2)C2CCCC=C12 (stereo not given)	i	i	i	i	i
C/C(CC(=O)N(C(C)C)C(C)C)=N\NC(=O)COc1ccc(Br)cc1Br	i	i	i	i	i
c1ccc(Nc2nc(NCc3ccco3)c3ccccc3n2)cc1	i	i	i	i	i
Cc1cc(C)nc(/N=C(\N)Nc2ccc(OCCC(C)C)cc2)n1	i	i	i	i	51*
CC(=O)C1=C(c2ccc(Br)cc2)C(=O)c2ccccc2C1=O	i	i	i	35*	i
CCOC(=O)c1oc2ccccc2c1CN1CCCCC1	i	i	-6*	i	i
CCOC(=O)C1(CCc2ccccc2)CCN(Cc2ccc(OC)cc2)CC1	i	i	i	i	119*
Cc1ccn2c(NC3CCCC3)c(-c3cccs3)nc2c1	i	i	-6*	i	i
COCc1c(Br)c(C)nc(OCC(=O)N/N=C/c2cc(C)n(-c3ccc([N+](=O)[O-])cc3)c2C)c1C#N	i	i	i	i	i
CCOC(=O)c1ccc(NC(=O)COC(=O)Cc2csc(-c3ccccc3)n2)cc1	i	i	i	i	i
CCOc1ccc(NC(=O)c2c(NC(=O)CNCCN3CCOCC3)sc3c2CCC3)cc1	-5.7*	i	i	i	i
c1cncc(-c2nc(NCC3CCCO3)c3ccccc3n2)c1 (stereo not given)	i	i	i	i	i
Cc1cc(C(=O)Nc2ccc(F)c(Cl)c2)on1	i	i	i	i	i
CCN1CCN(c2ccc(S(=O)(=O)N3CCOCC3)cc2NC(=O)c2cc(Cl)nc3ccccc23)CC1	i	i	i	i	47*
CC(C)Oc1ccc(C(CC(=O)O)NC(=O)C(Sc2ccccc2)c2ccccc2)cc1 (stereo not given)	i	i	i	i	i
CCC(=O)Nc1cccc(-n2nnnc2SCC(=O)N2CCCCC2)c1	i	i	i	10*	i
CCN1C(=O)CSC1=Nc1ccc(Cl)c(Cl)c1	i	i	-6*	i	i
N#Cc1c2ccc(OCC(=O)NCc3ccco3)cc2n2ccccc12	i	i	i	i	i
CN1CCN(CCCNC(=O)c2cc3c(-c4ccc(Cl)cc4)nn(C)c3s2)CC1	i	i	i	11*	i
O=C(OCC(=O)N1CCCc2ccccc21)c1cccc(S(=O)(=O)N2CCc3ccccc32)c1	i	i	i	i	i
